The record followed here is PubChem BioAssay.

Each structure is given as a SMILES string. The source made the active and inactive calls.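 Rule for the calls, unless noted: active = viability at or below 10% of carrier control in both of two separate runs; inconclusive = viability at or below 10% in only one of the two runs; inactive = the rest.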

Experiment [1] in a line: Her2 expression decrease, cell viability multiplex – SKBR3 breast tumor cells, AlphaScreen, ATP viability, primary screen (AID 461;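 active = Her2 level under about 52% in both replicate screens, with viability over 70% of control, limit read from the data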;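 for Her2 level: lower value means less Her2 protein in the cells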;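 for viability: percent of carrier control wells set as 100% viability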). As to conditions: SKBR3 Her2 protein level, 18-24 h, measured here: SKBR3 viability, ATP luminescence, at 10 µM. Background: In Alpha technology, singlet oxygen from a donor bead excites a nearby acceptor bead.
Experiment [2] concerns the target Receptor tyrosine-protein kinase erbB-2 (Homo sapiens) (UniProt P04626). The experiment is described as above. As to conditions: 18-24 h, at 10 µM, stronger effect = lower value.
Experiment [3] is described as follows: reduced viability of SK-BR-3 breast cancer cells – cell-based, 24 h, human, pilot screen (AID 572).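 Note: compound exposure lasted between 18 and 24 h rather than exactly 24 h; 100% = carrier-treated control wells.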 As to conditions: SK-BR-3 viability, CellTiter-Glo luminescence, at 10 µM, stronger effect = lower value. On the technique in general: ATP-based viability assays read luminescence as a measure of living cells.
The nature of experiment [4]: HUVEC growth inhibition – cell-based, human, primary screen (AID 575;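 active = viability at or below 30% in both replicate assays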;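 note: 100% = median of untreated cell wells with 0.1% DMSO on each plate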). The note with it: HUVEC proliferation, CellTiter-Glo luminescence, 72 h; at 10 µM; stronger effect = lower value. An outline of the steps: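 System – primary HUVEC, no more than 12 passages · Medium – Low-serum (2% FBS) EBM, supplemented · Times – 72 h exposure, 37 °C, 5% CO2, 30 min RT equilibration · Measured by – luminescent ATP assay · Read-out – % viability relative to median vehicle-well signal on each plate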

A short description of experiment [5]: H69AR cell proliferation blockers – human, duplicate replicates, primary screen (AID 580;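 active = viability at or under a set limit in both replicates, limit being median viability minus 3 SD, cut at about 48% in these data, passing the limit was not always enough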;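 note: 100% = mean luminescence of untreated wells and 0% = no signal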). As to conditions: H69AR lung tumor cells viability, ATP luminescence, 72 h; at 10 µM; stronger effect = lower value.
The nature of experiment [6]: MRP1 drug-resistance reversers in H69AR cells – cell-based, doxorubicin co-treatment, pilot screen (AID 601;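 active = viability loss from added drug above about 55%, and viability with drug at most 40%, in both replicates, limit read from the data, passing the limit was not always enough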). The note with it: CellTiter-Glo, 72 h, at 10 µM; for differential viability (reversal): stronger effect = higher value.
The nature of experiment [7]: yeast transport mutant growth inhibition pilot in 384-well plates, post-Golgi transport modulator project (AID 636; in the data active = inhibition above about 31%). The note with it: absorbance 615 nm, about 18 h, stronger effect = higher value.
Experiment [8] in a line: growth suppression of yeast trafficking mutant, preliminary HTS, modulators of trafficking downstream of Golgi apparatus project, 1536-format plate, OD 615 nm (AID 637; in the data active = inhibition above about 30%). As to conditions: yeast transport mutant growth, absorbance 615 nm, 18 h; stronger effect = higher value.
The mark [9] stands for this setting: H69AR cells + 2 uM doxorubicin, measured here: viability with 2 uM doxorubicin, stronger effect = lower value.
[10] abbreviates: H69AR cells, compound alone cytotoxicity.

Receptor tyrosine-protein kinase erbB-2 (Homo sapiens), sequence (P04626 whole entry, looked up): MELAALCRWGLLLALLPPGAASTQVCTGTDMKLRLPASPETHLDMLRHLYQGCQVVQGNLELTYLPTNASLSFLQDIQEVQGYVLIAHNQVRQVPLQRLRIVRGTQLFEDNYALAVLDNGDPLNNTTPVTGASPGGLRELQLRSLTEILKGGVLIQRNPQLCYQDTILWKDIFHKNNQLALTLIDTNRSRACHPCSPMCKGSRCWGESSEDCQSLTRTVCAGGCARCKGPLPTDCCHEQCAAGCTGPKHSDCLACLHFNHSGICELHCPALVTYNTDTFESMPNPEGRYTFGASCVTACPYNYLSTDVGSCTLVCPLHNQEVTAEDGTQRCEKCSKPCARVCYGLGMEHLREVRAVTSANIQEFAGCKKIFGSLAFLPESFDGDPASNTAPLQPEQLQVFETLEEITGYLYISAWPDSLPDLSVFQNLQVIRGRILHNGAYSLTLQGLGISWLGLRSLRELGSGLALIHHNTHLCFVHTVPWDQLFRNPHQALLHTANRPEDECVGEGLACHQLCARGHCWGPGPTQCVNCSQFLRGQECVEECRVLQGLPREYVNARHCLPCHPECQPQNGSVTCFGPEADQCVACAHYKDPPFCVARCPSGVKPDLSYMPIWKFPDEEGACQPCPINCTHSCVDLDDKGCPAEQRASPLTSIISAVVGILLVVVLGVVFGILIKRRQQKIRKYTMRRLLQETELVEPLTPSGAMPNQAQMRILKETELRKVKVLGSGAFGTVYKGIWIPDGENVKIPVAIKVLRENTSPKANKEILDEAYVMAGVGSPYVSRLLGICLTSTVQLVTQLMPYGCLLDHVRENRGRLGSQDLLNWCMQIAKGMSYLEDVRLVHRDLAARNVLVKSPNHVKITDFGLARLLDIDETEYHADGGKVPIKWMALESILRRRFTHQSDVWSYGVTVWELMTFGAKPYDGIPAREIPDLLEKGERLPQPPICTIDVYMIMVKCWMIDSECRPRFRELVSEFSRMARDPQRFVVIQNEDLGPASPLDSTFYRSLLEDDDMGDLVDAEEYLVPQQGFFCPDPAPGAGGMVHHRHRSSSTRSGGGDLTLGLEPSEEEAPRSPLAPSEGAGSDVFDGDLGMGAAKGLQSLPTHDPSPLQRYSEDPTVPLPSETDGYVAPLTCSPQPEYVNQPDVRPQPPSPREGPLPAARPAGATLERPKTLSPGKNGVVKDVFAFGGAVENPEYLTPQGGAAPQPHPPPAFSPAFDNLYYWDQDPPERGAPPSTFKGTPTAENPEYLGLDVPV

One may read the viability as a read-out of living cells in per cent, often relative to untreated cells. A word on the inhibition: it is the drop in the measured response relative to a control, in per cent. With `Cn1c(=O)c2c(nc(CN3CCCCC3)n2CCc2ccccc2)n(C)c1=O`, the viability was 87% in experiment [1]; 87% (inactive) in experiment [3]; 111% (inactive) in experiment [4]; 91.9% (inactive) in experiment [5]; 93.9% in experiment [6] (setting [9]); 91.9% in experiment [6] (setting [10]). Also, in experiment [2], the Her2 level was 107% (inactive). Besides, the differential viability (reversal) in experiment [6] (H69AR cells + 2 uM doxorubicin) is -1.94% (inactive). Besides, the results for the inhibition in experiment [7] and in experiment [8] were 2.27% (inactive) and 13.8% (inactive), respectively.
With `c1ccc2ncc(-n3cnnn3)cc2c1`, the viability in experiment [1] was 99.5%; in experiment [3] it was 99.5% (inactive); in experiment [4] it was 83.2% (inactive); in experiment [5], 94% (inactive); in experiment [6] (setting [9]), 87.9%; in experiment [6] (setting [10]), 94%. The Her2 level in experiment [2] was 105% (inactive). The differential viability (reversal) in experiment [6] (H69AR cells + 2 uM doxorubicin) was 6.05% (inactive). The results for the inhibition in experiment [7] and in experiment [8] were -3.24% (inactive) and 5.74% (inactive), respectively.
Consider `O=C(C1CCCN(S(=O)(=O)c2ccc(Br)s2)C1)N1CCCCCC1` (stereo not given), for which the viability was 83.5% in experiment [1]; 83.5% (inactive) in experiment [3]; 98.4% (inactive) in experiment [4]; 98.1% (inactive) in experiment [5]; 88.2% in experiment [6] (setting [9]); 98.1% in experiment [6] (setting [10]). For the same compound, in experiment [2], the Her2 level is 95% (inactive). For the same compound, the differential viability (reversal) in experiment [6] (H69AR cells + 2 uM doxorubicin) is 9.84% (inactive). Also, the results for the inhibition in experiment [7] and in experiment [8] were -3.16% (inactive) and -3.5% (inactive), respectively.
With `COc1cc(-c2nn3c(-c4cccnc4)nnc3s2)cc(OC)c1OC`, the viability in experiment [1] was 101%; in experiment [3], 101% (inactive); in experiment [4], 90.3% (inactive); in experiment [5], 92.6% (inactive); in experiment [6] (setting [9]) it was 85.8%; in experiment [6] (setting [10]), 92.6%. For the same compound, in experiment [2], the Her2 level is 98.5% (inactive). For the same compound, the differential viability (reversal) in experiment [6] (H69AR cells + 2 uM doxorubicin) is 6.8% (inactive). Besides, the inhibition in experiment [7] was -4.87% (inactive); in experiment [8] it was -4.35% (inactive).
Take `O=C(CCS(=O)(=O)c1cc(Br)cc2c1N(C(=O)C1CC1)CC2)NCC1CCCO1` (stereo not given): the viability in experiment [1] was 122%; in experiment [3], 122% (inactive); in experiment [4], 95.5% (inactive); in experiment [5], 81.8% (inactive); in experiment [6] (setting [9]) it was 85.4%; in experiment [6] (setting [10]) it was 81.8%. Besides, in experiment [2], the Her2 level is 110% (inactive). The differential viability (reversal) in experiment [6] (H69AR cells + 2 uM doxorubicin) is -3.57% (inactive). Moreover, the inhibition was 0.51% (inactive) in experiment [7] and 11.8% (inactive) in experiment [8].
Take `CCOC(=O)C1CCN(S(=O)(=O)c2cc(Cl)c(C)cc2OC)CC1`: the viability in experiment [1] was 90%; in experiment [3], 90% (inactive); in experiment [4], 105% (inactive); in experiment [5], 85.2% (inactive); in experiment [6] (setting [9]) it was 94.6%; in experiment [6] (setting [10]), 85.2%. Moreover, in experiment [2], the Her2 level was 92.5% (inactive). Moreover, the differential viability (reversal) in experiment [6] (H69AR cells + 2 uM doxorubicin) was -9.44% (inactive). In addition, the inhibition in experiment [7] is -2.5% (inactive); in experiment [8], -3.39% (inactive).
For the compound `COC(=O)C1=C(C)NC(=O)C1(NC(=O)CN1CCCC1=O)C(F)(F)F` (stereo not given), the viability was 116% in experiment [1]; 116% (inactive) in experiment [3]; 105% (inactive) in experiment [4]; 101% (inactive) in experiment [5]; 98.3% in experiment [6] (setting [9]); 101% in experiment [6] (setting [10]). For the same compound, the Her2 level in experiment [2] is 91% (inactive). The differential viability (reversal) in experiment [6] (H69AR cells + 2 uM doxorubicin) is 3.15% (inactive). For the same compound, the inhibition in experiment [7] is -4.34% (inactive); in experiment [8] it was -6.03% (inactive).
As to `CCOC(=O)Cc1nnc2c(Nc3ccc(C)cc3)nc3nonc3n12`, the viability in experiment [1] is 97%; in experiment [3] it was 97% (inactive); in experiment [4], 74.9% (inactive); in experiment [5], 94% (inactive); in experiment [6] (setting [9]), 95.2%; in experiment [6] (setting [10]), 94%. Also, the Her2 level in experiment [2] is 76% (inactive). Also, the differential viability (reversal) in experiment [6] (H69AR cells + 2 uM doxorubicin) was -1.2% (inactive). The inhibition in experiment [7] was -4% (inactive); in experiment [8], 7.7% (inactive).
Take `O=C(Cn1ncc2c(=O)oc3ccccc3c21)NCC1CCCO1` (stereo not given): the viability was 104% in experiment [1]; 104% (inactive) in experiment [3]; 108% (inactive) in experiment [4]; 94.8% (inactive) in experiment [5]; 102% in experiment [6] (setting [9]); 94.8% in experiment [6] (setting [10]). In addition, in experiment [2], the Her2 level is 102% (inactive). Besides, the differential viability (reversal) in experiment [6] (H69AR cells + 2 uM doxorubicin) was -7.15% (inactive). Further, the inhibition in experiment [7] is -3.59% (inactive); in experiment [8], -1.17% (inactive).
For `O=C(CSc1nnc2sc3ccccc3n12)c1ccco1`, the viability was 95% in experiment [1]; 95% (inactive) in experiment [3]; 118% (inactive) in experiment [4]; 102% (inactive) in experiment [5]; 85.3% in experiment [6] (setting [9]); 102% in experiment [6] (setting [10]). For the same compound, in experiment [2], the Her2 level was 85.5% (inactive). The differential viability (reversal) in experiment [6] (H69AR cells + 2 uM doxorubicin) is 16.9% (inactive). Also, the inhibition in experiment [7] is -4.46% (inactive); in experiment [8], -6% (inactive).
`COc1ccc(OCCCC(=O)Nc2ccc3c(c2)OCCO3)cc1`: the viability in experiment [1] was 99.5%; in experiment [3], 99.5% (inactive); in experiment [4] it was 81.8% (inactive); in experiment [5], 82.7% (inactive); in experiment [6] (setting [9]), 86.3%; in experiment [6] (setting [10]), 82.7%. Further, the Her2 level in experiment [2] is 93.5% (inactive). For the same compound, the differential viability (reversal) in experiment [6] (H69AR cells + 2 uM doxorubicin) was -3.62% (inactive). Moreover, the inhibition in experiment [7] was -6.76% (inactive); in experiment [8], -6.83% (inactive).
For `COc1ccc(-c2ccc(CCC(=O)O)n2NC(=O)c2cccs2)cc1`, the viability was 122% in experiment [1]; 122% (inactive) in experiment [3]; 95.5% (inactive) in experiment [4]; 101% (inactive) in experiment [5]; 98.3% in experiment [6] (setting [9]); 101% in experiment [6] (setting [10]). Further, the Her2 level in experiment [2] is 92% (inactive). Further, the differential viability (reversal) in experiment [6] (H69AR cells + 2 uM doxorubicin) was 3% (inactive). Moreover, the inhibition was -2.76% (inactive) in experiment [7] and 2.06% (inactive) in experiment [8].
As for `CC(=O)N1CCc2cc(S(=O)(=O)CCC(=O)N3CCN(c4ccccn4)CC3)ccc21`, the viability is 91.5% in experiment [1]; 91.5% (inactive) in experiment [3]; 105% (inactive) in experiment [4]; 98% (inactive) in experiment [5]; 91.6% in experiment [6] (setting [9]); 98% in experiment [6] (setting [10]). Besides, in experiment [2], the Her2 level is 98% (inactive). Further, the differential viability (reversal) in experiment [6] (H69AR cells + 2 uM doxorubicin) was 6.38% (inactive). The inhibition is 4.67% (inactive) in experiment [7] and 12% (inactive) in experiment [8].
For the compound `CCC(C)NC(=O)c1cc(-c2ccc(OC)cc2)on1` (stereo not given), the viability is 106% in experiment [1]; 106% (inactive) in experiment [3]; 118% (inactive) in experiment [4]; 89.8% (inactive) in experiment [5]; 89.3% in experiment [6] (setting [9]); 89.8% in experiment [6] (setting [10]). For the same compound, the Her2 level in experiment [2] is 94% (inactive). Besides, in experiment [6] (H69AR cells + 2 uM doxorubicin), the differential viability (reversal) is 0.48% (inactive). Also, the inhibition in experiment [7] was -8.24% (inactive); in experiment [8], 1.33% (inactive).
